Reference: ChEMBL document CHEMBL5724801, “EUbOPEN Chemogenomics Library - Multiplex” (2024)
Values joined by “and” are separate entries in the source; they are usually repeats but may differ in a detail not shown here. Identical values can stand only once.

tested on: HEK-293T; assay: Multiplex assay against HEK293T; format: toxicity, cell-based; settings: human, 12 h, 1 µM, compound concentration 1 uM
Outline: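 Imaging took place on a CQ1 microscope at 37°C and 5% CO2 once compound had been added to live cells stained at seeding with Hoechst33342, BioTracker Green Microtubule Cytoskeleton Dye, MitoTracker Red and Annexin V Alexa Fluor 680. CellPathfinder machine-learning gating classed cells as Hoechst high-intensity objects or normal cells, classed normal cells as having healthy, pyknosed or fragmented nuclei, and classed pyknosed cells as mitotic or apoptotic. Tubulin, mitochondrial-mass and membrane-permeability phenotypes are per cents of the healthy-nucleus cells.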

Row | SMILES | Population Apoptotic (%) | Population Fragmented Nuclei (%) | Population Healthy Nuclei (%) | Population Hoechst High Intensity Objects (%) | Population Membrane Permeable-Phenotype (%) | Population Mitochondria Different-Phenotype (%) | Population Mitotic Cells (%) | Population Normal (%) | Population Pyknosed Nuclei (%) | Population Tubulin-Different-Phenotype (%)
1 | C[C@H](NC(=O)c1c(C(F)F)nn(C)c1Oc1cccc(C(F)(F)F)c1)c1ccc(C(=O)O)cc1 [PALUPIPRANT] | 40% and 27% | 6% | 80% and 83% | 7% and 5% | 0 | 44% and 60% | 59% and 72% | 92% and 94% | 13% and 10% | 28%
2 | O=C(NCC(=O)N1CC[C@H](N[C@H]2CC[C@@](O)(c3ccc(-c4ncccn4)cn3)CC2)C1)c1cccc(C(F)(F)F)c1 [PF-4136309] | 44% and 34% | 6% and 5% | 80% | 4% and 6% | 0 | 41% and 56% | 56% and 66% | 95% and 93% | 13% | 32% and 15%
3 | CC(C)(C)c1cc(NC(=O)Nc2ccc(-c3cn4c(n3)sc3cc(OCCN5CCOCC5)ccc34)cc2)no1 [QUIZARTINIB] | 27% and 34% | 5% | 83% and 80% | 10% and 6% | 0 | 40% and 58% | 72% and 65% | 89% and 93% | 11% and 14% | 35% and 26%

same assay, conditions: human, 12 h, 1 µM, compound concentration 1 uM

Row | SMILES | Total Cell Count
4 | C[C@H](NC(=O)c1c(C(F)F)nn(C)c1Oc1cccc(C(F)(F)F)c1)c1ccc(C(=O)O)cc1 [PALUPIPRANT] | 407 and 475
5 | O=C(NCC(=O)N1CC[C@H](N[C@H]2CC[C@@](O)(c3ccc(-c4ncccn4)cn3)CC2)C1)c1cccc(C(F)(F)F)c1 [PF-4136309] | 393 and 389
6 | CC(C)(C)c1cc(NC(=O)Nc2ccc(-c3cn4c(n3)sc3cc(OCCN5CCOCC5)ccc34)cc2)no1 [QUIZARTINIB] | 377 and 345

same assay, conditions: human, 12 h, 10 µM, compound concentration 10 uM

Row | SMILES | Population Apoptotic (%) | Population Fragmented Nuclei (%) | Population Healthy Nuclei (%) | Population Hoechst High Intensity Objects (%) | Population Membrane Permeable-Phenotype (%) | Population Mitochondria Different-Phenotype (%) | Population Mitotic Cells (%) | Population Normal (%) | Population Pyknosed Nuclei (%) | Population Tubulin-Different-Phenotype (%)
7 | C[C@H](NC(=O)c1c(C(F)F)nn(C)c1Oc1cccc(C(F)(F)F)c1)c1ccc(C(=O)O)cc1 [PALUPIPRANT] | 38% and 60% | 7% and 5% | 76% and 77% | 7% and 10% | 0 | 55% and 68% | 61% and 40% | 92% and 89% | 16% and 17% | 40% and 27%
8 | O=C(NCC(=O)N1CC[C@H](N[C@H]2CC[C@@](O)(c3ccc(-c4ncccn4)cn3)CC2)C1)c1cccc(C(F)(F)F)c1 [PF-4136309] | 39% and 48% | 7% and 3% | 76% and 81% | 7% and 6% | 0 | 53% and 75% | 60% and 51% | 92% and 93% | 15% and 14% | 55% and 45%
9 | CC(C)(C)c1cc(NC(=O)Nc2ccc(-c3cn4c(n3)sc3cc(OCCN5CCOCC5)ccc34)cc2)no1 [QUIZARTINIB] | 53% and 73% | 7% | 71% | 23% and 12% | 0 | 78% and 81% | 46% and 26% | 76% and 87% | 21% | 68% and 63%

same assay, conditions: human, 12 h, 10 µM, compound concentration 10 uM

Row | SMILES | Total Cell Count
10 | C[C@H](NC(=O)c1c(C(F)F)nn(C)c1Oc1cccc(C(F)(F)F)c1)c1ccc(C(=O)O)cc1 [PALUPIPRANT] | 371 and 293
11 | O=C(NCC(=O)N1CC[C@H](N[C@H]2CC[C@@](O)(c3ccc(-c4ncccn4)cn3)CC2)C1)c1cccc(C(F)(F)F)c1 [PF-4136309] | 358 and 295
12 | CC(C)(C)c1cc(NC(=O)Nc2ccc(-c3cn4c(n3)sc3cc(OCCN5CCOCC5)ccc34)cc2)no1 [QUIZARTINIB] | 324 and 293

same assay, conditions: human, 24 h, 1 µM, compound concentration 1 uM

Row | SMILES | Population Apoptotic (%) | Population Fragmented Nuclei (%) | Population Healthy Nuclei (%) | Population Hoechst High Intensity Objects (%) | Population Membrane Permeable-Phenotype (%) | Population Mitochondria Different-Phenotype (%) | Population Mitotic Cells (%) | Population Normal (%) | Population Pyknosed Nuclei (%) | Population Tubulin-Different-Phenotype (%)
13 | C[C@H](NC(=O)c1c(C(F)F)nn(C)c1Oc1cccc(C(F)(F)F)c1)c1ccc(C(=O)O)cc1 [PALUPIPRANT] | 36% and 46% | 9% and 7% | 80% and 83% | 5% and 4% | 1% and 0% | 27% and 35% | 63% and 53% | 94% and 95% | 10% and 9% | 18% and 19%
14 | O=C(NCC(=O)N1CC[C@H](N[C@H]2CC[C@@](O)(c3ccc(-c4ncccn4)cn3)CC2)C1)c1cccc(C(F)(F)F)c1 [PF-4136309] | 25% and 39% | 10% and 8% | 80% | 2% and 5% | 0% | 26% and 31% | 74% and 60% | 97% and 94% | 9% and 11% | 15% and 13%
15 | CC(C)(C)c1cc(NC(=O)Nc2ccc(-c3cn4c(n3)sc3cc(OCCN5CCOCC5)ccc34)cc2)no1 [QUIZARTINIB] | 41% and 38% | 7% and 5% | 84% | 6% and 4% | 0% | 26% and 40% | 58% and 61% | 93% and 95% | 7% and 10% | 21% and 17%

same assay, conditions: human, 24 h, 1 µM, compound concentration 1 uM

Row | SMILES | Total Cell Count
16 | C[C@H](NC(=O)c1c(C(F)F)nn(C)c1Oc1cccc(C(F)(F)F)c1)c1ccc(C(=O)O)cc1 [PALUPIPRANT] | 527 and 604
17 | O=C(NCC(=O)N1CC[C@H](N[C@H]2CC[C@@](O)(c3ccc(-c4ncccn4)cn3)CC2)C1)c1cccc(C(F)(F)F)c1 [PF-4136309] | 561 and 485
18 | CC(C)(C)c1cc(NC(=O)Nc2ccc(-c3cn4c(n3)sc3cc(OCCN5CCOCC5)ccc34)cc2)no1 [QUIZARTINIB] | 491 and 440

same assay, conditions: human, 24 h, 10 µM, compound concentration 10 uM

Row | SMILES | Population Apoptotic (%) | Population Fragmented Nuclei (%) | Population Healthy Nuclei (%) | Population Hoechst High Intensity Objects (%) | Population Membrane Permeable-Phenotype (%) | Population Mitochondria Different-Phenotype (%) | Population Mitotic Cells (%) | Population Normal (%) | Population Pyknosed Nuclei (%) | Population Tubulin-Different-Phenotype (%)
19 | C[C@H](NC(=O)c1c(C(F)F)nn(C)c1Oc1cccc(C(F)(F)F)c1)c1ccc(C(=O)O)cc1 [PALUPIPRANT] | 26% and 55% | 9% and 7% | 74% and 79% | 3% and 7% | 0% | 46% and 52% | 73% and 44% | 96% and 92% | 16% and 13% | 29% and 19%
20 | O=C(NCC(=O)N1CC[C@H](N[C@H]2CC[C@@](O)(c3ccc(-c4ncccn4)cn3)CC2)C1)c1cccc(C(F)(F)F)c1 [PF-4136309] | 35% and 57% | 10% and 8% | 73% and 80% | 7% and 5% | 1% and 0% | 39% and 54% | 64% and 42% | 92% and 94% | 16% and 11% | 36% and 27%
21 | CC(C)(C)c1cc(NC(=O)Nc2ccc(-c3cn4c(n3)sc3cc(OCCN5CCOCC5)ccc34)cc2)no1 [QUIZARTINIB] | 62% and 69% | 8% and 9% | 79% and 78% | 16% and 9% | 0% | 63% and 75% | 37% and 30% | 83% and 90% | 12% and 11% | 57% and 50%

same assay, conditions: human, 24 h, 10 µM, compound concentration 10 uM

Row | SMILES | Total Cell Count
22 | C[C@H](NC(=O)c1c(C(F)F)nn(C)c1Oc1cccc(C(F)(F)F)c1)c1ccc(C(=O)O)cc1 [PALUPIPRANT] | 465 and 353
23 | O=C(NCC(=O)N1CC[C@H](N[C@H]2CC[C@@](O)(c3ccc(-c4ncccn4)cn3)CC2)C1)c1cccc(C(F)(F)F)c1 [PF-4136309] | 450 and 384
24 | CC(C)(C)c1cc(NC(=O)Nc2ccc(-c3cn4c(n3)sc3cc(OCCN5CCOCC5)ccc34)cc2)no1 [QUIZARTINIB] | 413 and 321

same assay, conditions: human, 48 h, 1 µM, compound concentration 1 uM

Row | SMILES | Population Apoptotic (%) | Population Fragmented Nuclei (%) | Population Healthy Nuclei (%) | Population Hoechst High Intensity Objects (%) | Population Membrane Permeable-Phenotype (%) | Population Mitochondria Different-Phenotype (%) | Population Mitotic Cells (%) | Population Normal (%) | Population Pyknosed Nuclei (%) | Population Tubulin-Different-Phenotype (%)
25 | C[C@H](NC(=O)c1c(C(F)F)nn(C)c1Oc1cccc(C(F)(F)F)c1)c1ccc(C(=O)O)cc1 [PALUPIPRANT] | 25% and 21% | 13% and 14% | 79% and 78% | 2% and 4% | 1% and 0% | 17% and 18% | 75% and 78% | 97% and 95% | 7% and 6% | 13% and 9%
26 | O=C(NCC(=O)N1CC[C@H](N[C@H]2CC[C@@](O)(c3ccc(-c4ncccn4)cn3)CC2)C1)c1cccc(C(F)(F)F)c1 [PF-4136309] | 18% and 27% | 16% | 78% and 77% | 0% and 2% | 1% and 0% | 14% and 16% | 81% and 72% | 99% and 97% | 4% and 5% | 9% and 11%
27 | CC(C)(C)c1cc(NC(=O)Nc2ccc(-c3cn4c(n3)sc3cc(OCCN5CCOCC5)ccc34)cc2)no1 [QUIZARTINIB] | 21% | 12% and 10% | 80% and 82% | 3% and 2% | 2% and 0% | 11% and 24% | 78% | 96% and 97% | 6% | 15% and 18%

same assay, conditions: human, 48 h, 1 µM, compound concentration 1 uM

Row | SMILES | Total Cell Count
28 | C[C@H](NC(=O)c1c(C(F)F)nn(C)c1Oc1cccc(C(F)(F)F)c1)c1ccc(C(=O)O)cc1 [PALUPIPRANT] | 916 and 867
29 | O=C(NCC(=O)N1CC[C@H](N[C@H]2CC[C@@](O)(c3ccc(-c4ncccn4)cn3)CC2)C1)c1cccc(C(F)(F)F)c1 [PF-4136309] | 1007 and 907
30 | CC(C)(C)c1cc(NC(=O)Nc2ccc(-c3cn4c(n3)sc3cc(OCCN5CCOCC5)ccc34)cc2)no1 [QUIZARTINIB] | 851 and 566

same assay, conditions: human, 48 h, 10 µM, compound concentration 10 uM

Row | SMILES | Population Apoptotic (%) | Population Fragmented Nuclei (%) | Population Healthy Nuclei (%) | Population Hoechst High Intensity Objects (%) | Population Membrane Permeable-Phenotype (%) | Population Mitochondria Different-Phenotype (%) | Population Mitotic Cells (%) | Population Normal (%) | Population Pyknosed Nuclei (%) | Population Tubulin-Different-Phenotype (%)
31 | C[C@H](NC(=O)c1c(C(F)F)nn(C)c1Oc1cccc(C(F)(F)F)c1)c1ccc(C(=O)O)cc1 [PALUPIPRANT] | 29% and 28% | 18% and 15% | 75% and 77% | 1% and 3% | 1% and 0% | 24% and 28% | 70% and 71% | 98% and 96% | 6% | 16% and 17%
32 | O=C(NCC(=O)N1CC[C@H](N[C@H]2CC[C@@](O)(c3ccc(-c4ncccn4)cn3)CC2)C1)c1cccc(C(F)(F)F)c1 [PF-4136309] | 31% and 43% | 13% and 11% | 75% and 79% | 5% and 4% | 0% | 34% and 46% | 68% and 56% | 94% and 95% | 11% and 8% | 23% and 30%
33 | CC(C)(C)c1cc(NC(=O)Nc2ccc(-c3cn4c(n3)sc3cc(OCCN5CCOCC5)ccc34)cc2)no1 [QUIZARTINIB] | 57% and 58% | 9% and 11% | 77% and 73% | 9% and 12% | 1% and 0% | 40% and 59% | 42% and 41% | 90% and 87% | 12% and 14% | 35% and 37%

same assay, conditions: human, 48 h, 10 µM, compound concentration 10 uM

Row | SMILES | Total Cell Count
34 | C[C@H](NC(=O)c1c(C(F)F)nn(C)c1Oc1cccc(C(F)(F)F)c1)c1ccc(C(=O)O)cc1 [PALUPIPRANT] | 821 and 554
35 | O=C(NCC(=O)N1CC[C@H](N[C@H]2CC[C@@](O)(c3ccc(-c4ncccn4)cn3)CC2)C1)c1cccc(C(F)(F)F)c1 [PF-4136309] | 636 and 468
36 | CC(C)(C)c1cc(NC(=O)Nc2ccc(-c3cn4c(n3)sc3cc(OCCN5CCOCC5)ccc34)cc2)no1 [QUIZARTINIB] | 583 and 392
